Results: ChEMBL document CHEMBL1151898 (J Nat Prod, 2009)

Assays:
[1] = target: T1, Xanthine dehydrogenase/oxidase (Bos taurus, UniProt P80457); assay: Activity at bovine xanthine oxidase at 10 uM; details: cattle
[2] = target: T1, Xanthine dehydrogenase/oxidase; assay: Activity at bovine xanthine oxidase at 25 uM; details: cattle
[3] = target: T1, Xanthine dehydrogenase/oxidase; assay: Activity at bovine xanthine oxidase at 50 uM; details: cattle
[4] = target: T1, Xanthine dehydrogenase/oxidase; assay: Activity at bovine xanthine oxidase at 25 uM preincubated for 10 mins; details: cattle
[5] = target: T1, Xanthine dehydrogenase/oxidase; assay: Ratio of kcat to km for bovine xanthine oxidase at 10 uM; details: cattle
[6] = target: T1, Xanthine dehydrogenase/oxidase; assay: Ratio of kcat to km for bovine xanthine oxidase at 25 uM; details: cattle
[7] = target: T1, Xanthine dehydrogenase/oxidase; assay: Ratio of kcat to km for bovine xanthine oxidase at 50 uM; details: cattle
[8] = target: T1, Xanthine dehydrogenase/oxidase; assay: Ratio of kcat to km for bovine xanthine oxidase at 25 uM preincubated for 10 mins; details: cattle
[9] = target: T1, Xanthine dehydrogenase/oxidase; assay: Inhibition of bovine xanthine oxidase assessed as reduction of cytochrome c at 10 uM; details: cattle
[10] = target: T1, Xanthine dehydrogenase/oxidase; assay: Inhibition of bovine xanthine oxidase assessed as reduction of cytochrome c at 50 uM; details: cattle
[11] = target: T1, Xanthine dehydrogenase/oxidase; assay: Inhibition of bovine xanthine oxidase assessed as reduction of cytochrome c at 25 uM preincubated for 10 mins; details: cattle
[12] = target: T1, Xanthine dehydrogenase/oxidase; assay: Inhibition of bovine xanthine oxidase assessed as reduction of cytochrome c; parameters: concentration or dose not given beside the values; details: cattle
[13] = target: T1, Xanthine dehydrogenase/oxidase; assay: Inhibition of bovine xanthine oxidase assessed as reduction in xanthine turnover at 10 uM; details: cattle
[14] = target: T1, Xanthine dehydrogenase/oxidase; assay: Inhibition of bovine xanthine oxidase assessed as reduction in xanthine turnover at 50 uM; details: cattle
[15] = target: T1, Xanthine dehydrogenase/oxidase; assay: Inhibition of bovine xanthine oxidase
[16] = target: T1, Xanthine dehydrogenase/oxidase; assay: Inhibition of bovine xanthine oxidase assessed as reduction in free enzyme turnover at 10 uM relative to control; details: cattle
[17] = target: T1, Xanthine dehydrogenase/oxidase; assay: Inhibition of bovine xanthine oxidase assessed as reduction in free enzyme turnover at 50 uM relative to control; details: cattle
[18] = target: T1, Xanthine dehydrogenase/oxidase; assay: Inhibition of bovine xanthine oxidase assessed as reduction in free enzyme turnover at 50 uM relative to control; details: cattle
[19] = target: T1, Xanthine dehydrogenase/oxidase; assay: Inhibition of bovine xanthine oxidase assessed as reduction in xanthine turnover at 25 uM; details: cattle
[20] = target: T1, Xanthine dehydrogenase/oxidase; assay: Ratio of kcat to km for bovine xanthine oxidase at 25 uM preincubated for 10 mins relative to control; details: cattle
[21] = target: T1, Xanthine dehydrogenase/oxidase; assay: Inhibition of bovine xanthine oxidase assessed as decrease in production of superoxide at 50 uM relative to control; details: cattle
Method in brief: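 Superoxide followed indirectly by cytochrome c reduction. A550 monitored (Δε550 = 19.6 mM−1cm−1), initial rates vs no-inhibitor control. 25°C, 0.1 M MOPS, 0.2 mM EDTA, 0.1 M KCl, pH 7.4.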

T1 sequence (P80457 whole entry): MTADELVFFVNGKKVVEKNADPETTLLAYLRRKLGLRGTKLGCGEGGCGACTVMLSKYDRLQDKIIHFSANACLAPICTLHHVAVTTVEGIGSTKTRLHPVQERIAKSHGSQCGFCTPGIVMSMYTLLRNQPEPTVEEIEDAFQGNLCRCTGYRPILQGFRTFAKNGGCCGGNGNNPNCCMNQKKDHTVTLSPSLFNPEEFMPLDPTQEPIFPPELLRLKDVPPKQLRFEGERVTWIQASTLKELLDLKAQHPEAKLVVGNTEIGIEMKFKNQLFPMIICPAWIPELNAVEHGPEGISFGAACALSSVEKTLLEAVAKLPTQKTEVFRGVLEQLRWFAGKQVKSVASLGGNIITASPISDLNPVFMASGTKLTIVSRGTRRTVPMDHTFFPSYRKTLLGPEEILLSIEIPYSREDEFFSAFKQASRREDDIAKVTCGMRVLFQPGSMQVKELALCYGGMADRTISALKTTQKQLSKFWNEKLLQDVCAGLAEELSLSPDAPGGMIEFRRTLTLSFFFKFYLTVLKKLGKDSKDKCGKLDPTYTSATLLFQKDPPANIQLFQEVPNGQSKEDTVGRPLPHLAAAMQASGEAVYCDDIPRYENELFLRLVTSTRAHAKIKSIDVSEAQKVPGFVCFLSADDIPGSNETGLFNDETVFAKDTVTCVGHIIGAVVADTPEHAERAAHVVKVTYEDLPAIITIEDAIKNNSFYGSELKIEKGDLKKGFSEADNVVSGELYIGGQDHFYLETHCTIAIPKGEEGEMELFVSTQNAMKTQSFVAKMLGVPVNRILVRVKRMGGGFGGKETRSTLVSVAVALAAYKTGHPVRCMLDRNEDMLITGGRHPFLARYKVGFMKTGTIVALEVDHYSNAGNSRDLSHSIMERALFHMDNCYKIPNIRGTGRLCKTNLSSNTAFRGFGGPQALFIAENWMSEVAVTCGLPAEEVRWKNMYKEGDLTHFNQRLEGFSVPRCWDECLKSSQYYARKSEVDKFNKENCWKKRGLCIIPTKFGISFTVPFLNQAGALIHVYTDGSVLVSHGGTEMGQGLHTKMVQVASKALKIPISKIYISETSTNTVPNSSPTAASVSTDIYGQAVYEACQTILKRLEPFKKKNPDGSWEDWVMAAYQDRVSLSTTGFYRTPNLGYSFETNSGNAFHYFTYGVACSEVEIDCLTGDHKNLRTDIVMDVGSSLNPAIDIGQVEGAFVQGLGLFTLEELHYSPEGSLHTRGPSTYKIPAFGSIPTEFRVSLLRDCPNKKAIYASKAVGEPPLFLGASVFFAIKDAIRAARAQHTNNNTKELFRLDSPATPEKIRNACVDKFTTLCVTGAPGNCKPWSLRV

| inhibition at 10 µM [13] [%] | inhibition at 50 µM [14] [%] | Structure (SMILES) | Kcat [1] [s⁻¹] | Kcat [2] [s⁻¹] | Kcat [3] [s⁻¹] | Kcat [4] [s⁻¹] | Kcat/Km [5] [M⁻¹ s⁻¹] | Kcat/Km [6] [M⁻¹ s⁻¹] | Kcat/Km [7] [M⁻¹ s⁻¹] | Kcat/Km [8] [M⁻¹ s⁻¹] | Activity [9] [nM/s] | Activity [10] [nM/s] | Activity [11] [nM/s] | Activity [12] [nM/s] | also measured |
| --- | --- | --- | --- | --- | --- | --- | --- | --- | --- | --- | --- | --- | --- | --- | --- |
| – | – | Oc1ncnc2[nH]ncc12 [ALLOPURINOL] | 5.9 | 11.8 | 4.3 | 1.3 | 320000 | 150000 | 110000 | 7000 | 140 | 120 | 28 | 140 | – |
| 60 | > 80 | COc1cc(/C=C/C(=O)CC(=O)/C=C/c2ccc(O)c(OC)c2)ccc1O [CURCUMIN] | 2.6 | 4.3 | 5 | 6.5 | 4.8e+06 | 6.5e+06 | 5.1e+06 | 3.9e+06 | 160 | 150 | 150 | 150 | – |
| – | – | O=c1cc(-c2ccc(O)c(O)c2)oc2cc(O)cc(O)c12 [LUTEOLIN] | 6.2 | 4.5 | 12.2 | 3.8 | 200000 | 30000 | 20000 | 50000 | 100 | 71 | 110 | 82 | Ki [15]: 1900 nM |
| – | – | O=c1c(O)c(-c2ccc(O)c(O)c2)oc2cc(O)cc(O)c12 [QUERCETIN] | 3.8 | 1.9 | 12.4 | 8.1 | 1.6e+06 | 10000 | 20000 | 50000 | 140 | 80 | 110 | 100 | fold change (FC) [16]: 20; fold change (FC) [17]: 170; fold change (FC) [18]: 170 |
| 50 | 50 | COc1cc(C2Oc3cc([C@H]4Oc5cc(O)cc(O)c5C(=O)[C@@H]4O)ccc3OC2CO)ccc1O (stereo partly specified) [SILIBININ] | 5.8 | 13.3 | 4 | 6.9 | 140000 | 130000 | 110000 | 70000 | 160 | 140 | 120 | 150 | inhibition at 25 µM [19]: 50%; fold change (FC) [20]: 80; inhibition at 50 µM [21]: 20% |
